TRPC6 activator: mouse TRPC6 channel activators, primary screen, cell-based, HEK293, membrane potential dye | B-score at 10 µM | HEK293-TRPC6 membrane potential dye fluorescence; stronger effect = higher value | 310,000 compounds, 0.13% hits;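 active means B-score of the integrated fluorescence ratio above library mean plus 3 SD, and starting fluorescence ratio within library mean plus 5 SD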;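 further: higher score means more depolarization so channel activation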
TRPC6 inh: mouse TRPC6 channel inhibitors, primary screen, cell-based, HEK293, membrane potential dye | 310,000 compounds, 1.1% hits | ACh-evoked depolarization; stronger effect = lower value | B-score at 10 µM;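 active means B-score under library mean minus 3 SD, initial fluorescence not abnormally high, positive integrated signal ratio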;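 further: B-score derived from integrated fluorescence ratio over the kinetic read; more negative B-score means stronger inhibition of depolarization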
TRPC4 agonist: activators of mouse TRPC4 channel, primary screen, Fluo4 calcium, HEK293 TRPC4beta/mu-opioid cells; Fluo4 calcium fluorescence; stronger effect = higher value; B-score at 10 µM; Short transient receptor potential channel 4 (Mus musculus), Q9QUQ5; AID 2237, 2010; 310,000 compounds, 0.49% hits;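 active means B-score above 5 SD of library B-scores, and initial fluorescence ratio not above library mean plus 5 SD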;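 further: positive B-score marks a calcium rise read as TRPC4 activation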
Target sequence (Q9QUQ5 whole entry, looked up): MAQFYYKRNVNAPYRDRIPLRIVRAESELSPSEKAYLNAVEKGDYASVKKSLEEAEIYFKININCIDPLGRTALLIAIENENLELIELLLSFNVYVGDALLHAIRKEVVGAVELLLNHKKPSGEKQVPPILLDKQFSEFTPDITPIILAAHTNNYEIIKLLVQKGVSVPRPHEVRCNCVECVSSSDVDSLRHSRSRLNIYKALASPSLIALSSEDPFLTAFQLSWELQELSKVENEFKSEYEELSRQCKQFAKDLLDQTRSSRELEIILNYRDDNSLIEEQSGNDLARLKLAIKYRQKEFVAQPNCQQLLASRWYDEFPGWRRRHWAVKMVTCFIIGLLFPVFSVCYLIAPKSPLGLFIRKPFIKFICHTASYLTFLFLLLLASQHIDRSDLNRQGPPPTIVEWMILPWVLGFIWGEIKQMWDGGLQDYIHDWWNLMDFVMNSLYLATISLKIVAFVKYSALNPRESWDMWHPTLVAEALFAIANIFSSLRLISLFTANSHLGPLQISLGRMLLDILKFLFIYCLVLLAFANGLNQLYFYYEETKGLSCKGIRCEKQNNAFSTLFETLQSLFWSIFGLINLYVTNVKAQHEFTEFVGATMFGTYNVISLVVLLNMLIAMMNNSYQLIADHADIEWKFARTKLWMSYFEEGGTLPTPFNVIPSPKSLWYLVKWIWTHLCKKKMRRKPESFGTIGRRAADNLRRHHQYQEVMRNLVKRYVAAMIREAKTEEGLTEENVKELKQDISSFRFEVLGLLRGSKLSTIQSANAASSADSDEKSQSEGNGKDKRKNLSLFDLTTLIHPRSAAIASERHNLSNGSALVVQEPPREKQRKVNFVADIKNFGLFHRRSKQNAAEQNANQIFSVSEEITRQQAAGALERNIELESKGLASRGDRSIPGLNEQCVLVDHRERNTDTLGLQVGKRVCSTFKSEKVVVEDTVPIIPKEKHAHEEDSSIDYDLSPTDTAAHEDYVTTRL
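Material: HEK293 stable line with TRPC4beta plus mu-opioid receptor; technique: Fluo4 calcium-sensitive dye fluorescence, kinetic, 1 Hz baseline; timing: Fluo4 dye loading 45 min at room temperature, 110 s recording; controls: assay buffer as low control, maximal DAMGO as high control; read-out: integrated baseline-normalised fluorescence ratio, converted to per-well B score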
TRPC4 PAM: positive allosteric modulators of TRPC4, primary screen, cell-based, mouse TRPC4beta, HEK293 mu-opioid, Fluo-4 calcium; B-score at 10 µM; DAMGO EC20, Fluo-4 Ca2+ flux; stronger effect = higher value; Short transient receptor potential channel 4 (Mus musculus), Q9QUQ5; 310,000 compounds, 0.42% hits;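 active means B-score of calcium response area above 5 SD of library B-scores, with initial fluorescence ratio within 5 SD of library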
Platelet DG rel: inhibitors of platelet dense granule secretion, primary screen, cell-based, MLPCN, human platelets | human platelet-rich plasma, SFLLRN dense granule ATP release, luminescence | 300,000 compounds, 0.22% hits | inhibition, %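 (compounds screened at 7.5 µM in platelet-rich plasma)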;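 active means mean replicate score, as percent of positive control, at or above 50; inconclusive means mean below 50 but at least one replicate at or above 50; inactive means mean and every replicate below 50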
TRPC4 inh: inhibitors of mouse TRPC4 channel, primary screen, Fluo4 calcium, HEK293 TRPC4beta/mu-opioid cells; B-score at 10 µM; DAMGO-evoked Fluo4 calcium flux; stronger effect = lower value; Short transient receptor potential channel 4 (Mus musculus), Q9QUQ5; 300,000 compounds, 0.39% hits;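 active means B-score over 3 SD under the library average, no early fluorescence shift, positive overall ratio signal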
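test system = HEK293 cells with stable TRPC4beta plus mu-opioid receptor expression | detection = Fluo4 Ca2+ flux fluorescence | read-out = integrated fluorescence ratio relative to baseline, converted to per-well B score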
Large screens that a line does not name were inactive. Shown are actives, neighbours in structure and some others; about 2.5% of the full set was active somewhere.

CN(C)c1ccc(/C=N/Nc2nncc3ccccc23)cc1	Platelet DG rel 54
CC(C)N(Cc1cn(C)nc1-c1cccc(Cl)c1)Cc1nccn1C	none
CCN(CCNC(=O)C1CCN(Cc2nc(-c3ccc(Cl)cc3)oc2C)CC1)c1ccccc1	TRPC6 inh -6.6
CCc1ccc(S(=O)(=O)NC(=S)Nc2ccccc2)cc1	none
NCC(c1ccc(Cl)cc1Cl)c1c[nH]c2ccccc12 (configuration not stated)	TRPC4 PAM 26
COc1ccc(Nc2cc(C)nc3ccc(OC)cc23)cc1	TRPC4 inh -6
CSc1nc(N)n2nc(-c3ccc(Cl)cc3)cc2n1	Platelet DG rel 67
CCOc1ccc(N2CC(C(=O)NCc3ccc4c(c3)OCO4)CC2=O)cc1 (configuration not stated)	none
Cc1cccc(Nc2c3c(nc4ccccc24)CCC3)c1	TRPC4 inh -6
COc1ccc(C(O)(C(C)C)C(CN2CCOCC2)c2ccccc2)cc1 (configuration not stated)	none
Cc1cc(C)c(S(=O)(=O)ON2C(=O)c3ccccc3C2=O)cc1C	none
O=C(NCc1cccs1)c1cc(S(=O)(=O)N2CCOCC2)c(Cl)cc1Cl	none
O=C(Nc1ccc(N2CCCCC2)cc1)c1ccccn1	Platelet DG rel 75
CCOC(=O)C1CCN(c2ncnc3cc(OC)c(OC)cc23)CC1	Platelet DG rel 58
NNC(=O)CCN1CCN(Cc2ccccc2)CC1	none
COc1cccc(OCc2cc(C(=O)N3CCC(c4ccncc4)CC3)no2)c1	none
Cc1nc2sc(-c3ccccc3)cc2c(=O)n1N	Platelet DG rel 80
Cc1cccc(NC(=O)CC2SC(=O)N(c3ccccc3)C2=O)c1 (configuration not stated)	Platelet DG rel 67
CC(Oc1cccc(Cl)c1)C(=O)NCc1ccc(S(N)(=O)=O)cc1 (configuration not stated)	none
COc1ccc(N=CC2=C(O)c3ccccc3C2=O)c(OC)c1	Platelet DG rel 51
O=C(CCn1c(=S)oc2ccccc21)NC1CCCCCCC1	none
CCOCCCNC(=O)/C(C#N)=C/c1ccc(Cl)c([N+](=O)[O-])c1	TRPC4 PAM 18
CCOC(=O)c1cnc2ccc(C(=O)OC)cc2c1NCCc1ccc(OC)c(OC)c1	none
CCOC(=O)CCn1c(=O)c2c(nc(Br)n2Cc2ccccc2)n(C)c1=O	TRPC4 inh -5
CCOc1ccc(OCC(O)CNC2CCN(Cc3ccccc3)CC2)cc1 (configuration not stated)	TRPC4 agonist 108, TRPC4 inh -6
Cc1ccc(-n2c(N)c(C#N)c(-c3ccccc3)c(C#N)c2=O)cc1	Platelet DG rel 87
COc1cccc(C2=NN(S(C)(=O)=O)C(c3cccs3)C2)c1 (configuration not stated)	none (no result: TRPC4 inh)
OCCC1CN(Cc2ccc3nsnc3c2)CCN1CCc1ccccc1 (configuration not stated)	TRPC4 agonist 43
Cc1cc(Br)ccc1OCCn1ccnc1	TRPC4 agonist 116
CCN1CCN(CC(=O)Nc2cc(C(F)(F)F)ccc2OCCOC)CC1	none
CCCCC(=O)NC(c1ccccc1)c1ccc2cccnc2c1O (configuration not stated)	none
CCNC(=O)COC(=O)c1cccc(Br)c1	none
CC1CCCC(C)N1/N=C/c1ccc(N(C)C)cc1 (configuration not stated)	none
Cc1sc2ncnc(SCC(=O)N(C)C3CCS(=O)(=O)C3)c2c1C (configuration not stated)	TRPC4 PAM 34
Fc1ccc(CN2CCC(Cc3ccccc3)CC2)cc1F	TRPC4 inh -6
CC(=O)C1=C(c2ccccc2)NC(=O)NC1c1ccccc1 (configuration not stated)	none
CCOC(=O)[C@@H]1CCNC[C@@H]1c1ccccc1	TRPC4 agonist 190
N#Cc1cnn(Cc2ccc(Cl)cc2)c1N	none (no result: TRPC4 inh)
COc1ccc(C(=O)N(C)C2CCCc3ccccc32)cc1OC1CCN(C(C)C)CC1 (configuration not stated)	none
CCCCCSc1nnc2c(n1)OC(c1cccn1C)N(C(C)=O)c1ccccc1-2 (configuration not stated)	TRPC4 agonist 193
CN(C)CCCN(C(=O)c1ccc(C(=O)c2ccccc2)cc1)c1nc2ccc(F)cc2s1	TRPC4 agonist 121
NC(=O)c1ccccc1N/C=C/C(=O)c1ccc(Cl)cc1Cl	Platelet DG rel 52
Cc1cc(NC(=O)CSCC(=O)Nc2ccc(Cl)c(C(F)(F)F)c2)no1	TRPC4 inh -5
COc1ccc(/C=C(\C#N)C(=O)N2CCOCC2)cc1Br	TRPC4 PAM 14
Cc1ccc2c(c1)N(C(=O)CCC(=O)Nc1ccccc1Br)CC(C)O2 (configuration not stated)	TRPC4 inh -9
Clc1cccc(OCCN2CCNCC2)c1	TRPC4 agonist 97
Cc1ccc(NC(=O)C(=O)NCc2ccc(/C=N/NC(=O)c3c(C)nc4ccccn34)o2)cc1	none
O=C(NCCCNCCCNC(=O)c1ccc(/C=N/O)nc1)c1ccc(/C=N/O)nc1	none

Bioassay records from PubChem.
